Assay results: ChEMBL document CHEMBL1157562, “Piperazinyl glutamate pyridines as potent orally bioavailable P2Y12 antagonists for inhibition of platelet aggregation” (J Med Chem, 2010)

Columns and labels:
[1] = Antiplatelet aggregation activity against adenosine diphosphate-induced human platelet rich plasma assessed as inhibition of platelet aggregation by turbidimetric method; assay type: functional; settings: Homo sapiens, Platelet, Plasma
Method in brief: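 Human PRP, prepared by two-step centrifugation and adjusted to 330 000 platelets/μL with PPP. Compound was preincubated 5 min at 37 °C in 0.5% DMSO, then 20 μM ADP was added. OD626 was read kinetically for 15 min at 37 °C with mixing between reads.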

P2Y purinoceptor 12 = P2Y purinoceptor 12 (Homo sapiens, UniProt Q9H244); assay: Displacement of [33P]ADP from human recombinant P2Y12 receptor expressed in CHO cells; assay type: cell-based
P2Y purinoceptor 12, sequence (Q9H244 whole entry): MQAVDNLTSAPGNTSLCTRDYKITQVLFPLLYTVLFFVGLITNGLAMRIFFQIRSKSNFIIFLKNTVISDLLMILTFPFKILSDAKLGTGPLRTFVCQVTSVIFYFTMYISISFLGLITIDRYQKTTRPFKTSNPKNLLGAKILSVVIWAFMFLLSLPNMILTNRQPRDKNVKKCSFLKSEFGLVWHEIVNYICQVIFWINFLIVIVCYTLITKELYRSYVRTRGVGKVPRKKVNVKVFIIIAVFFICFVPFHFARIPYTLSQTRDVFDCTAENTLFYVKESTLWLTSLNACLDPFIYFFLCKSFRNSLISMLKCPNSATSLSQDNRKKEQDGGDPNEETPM
Method in brief: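 Washed membranes from CHO cells expressing synthetic human P2Y12, incubated 1 h at room temperature with 0.2 nM 33P-MeSADP in 50 mM Tris/100 mM NaCl/1 mM EDTA. Compound was tested as a 7-point 3-fold series in triplicate. Nonspecific binding was defined with 300 nM 2-MeSADP, followed by filtration.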

Platelet = assay: Relative potency, ratio of IC50 for drug to IC50 for AZD-6140 for platelet aggregation in human platelet rich plasma; assay type: functional

## CCOC(=O)N1CCN(C(=O)[C@H](CCC(=O)O)NC(=O)c2cc(OCC)cc(-c3ccccc3)n2)CC1
[1]
  IC50: 31000 nM
P2Y purinoceptor 12
  Ki: 94 nM
Platelet
  Ratio IC50: 44

## CCCCCOC(=O)N1CCN(C(=O)[C@H](CCC(=O)O)NC(=O)c2cc(OCC)cc(-c3ccccc3)n2)CC1
[1]
  IC50: 17000 nM
P2Y purinoceptor 12
  Ki: 7.9 nM
Platelet
  Ratio IC50: 23

## CCCCCOC(=O)N1CCN(C(=O)[C@H](CCC(=O)O)NC(=O)c2cc(OC3CCN(S(=O)(=O)CC)CC3)cc(-c3ccccc3)n2)CC1
[1]
  IC50: 5300 nM
P2Y purinoceptor 12
  Ki: 5.1 nM
Platelet
  Ratio IC50: 5

## CCOC(=O)N1CCN(C(=O)[C@H](CCC(=O)O)NC(=O)c2cc(OCCCCO)cc(-c3ccccc3)n2)CC1
[1]
  IC50: 13000 nM
P2Y purinoceptor 12
  Ki: 132 nM
Platelet
  Ratio IC50: 13

## CCCOc1cc(C(=O)N[C@@H](CCC(=O)O)C(=O)N2CCN(C(=O)OCC)CC2)nc(-c2ccccc2)c1
[1]
  IC50: 36000 nM
P2Y purinoceptor 12
  Ki: 120 nM
Platelet
  Ratio IC50: 46

## CCCCCOC(=O)N1CCN(C(=O)[C@H](CCC(=O)O)NC(=O)c2cc(NC(=O)OCC)cc(-c3ccccc3)n2)CC1
[1]
  IC50: 9300 nM
P2Y purinoceptor 12
  Ki: 11 nM
Platelet
  Ratio IC50: 15

## CCCCOC(=O)N1CCN(C(=O)[C@H](CCC(=O)O)NC(=O)c2cc(OCC3CCNCC3)cc(-c3ccccc3)n2)CC1
[1]
  IC50: 210 nM
P2Y purinoceptor 12
  Ki: 4.2 nM
Platelet
  Ratio IC50: 0.37

## CCOC(=O)N1CCN(C(=O)[C@H](CCC(=O)O)NC(=O)c2cc(OCc3ccccc3)cc(-c3ccccc3)n2)CC1
[1]
  IC50: 31000 nM
P2Y purinoceptor 12
  Ki: 28 nM
Platelet
  Ratio IC50: 42

## CCCCCOC(=O)N1CCN(C(=O)[C@H](CCC(=O)O)NC(=O)c2cc(OCCO)cc(-c3ccccc3)n2)CC1
[1]
  IC50: 12000 nM
P2Y purinoceptor 12
  Ki: 31 nM
Platelet
  Ratio IC50: 10

## CCCCOC(=O)N1CCN(C(=O)[C@H](CCC(=O)O)NC(=O)c2cc(N3CCC(N)CC3)cc(-c3ccccc3)n2)CC1
[1]
  IC50: 910 nM
P2Y purinoceptor 12
  Ki: 3.5 nM
Platelet
  Ratio IC50: 1.2

## CCOC(=O)N1CCN(C(=O)[C@H](CCC(=O)O)NC(=O)c2cc(O)cc(-c3ccccc3)n2)CC1
[1]
  IC50: 24000 nM
P2Y purinoceptor 12
  Ki: 62 nM
Platelet
  Ratio IC50: 41

## CCCCCOC(=O)N1CCN(C(=O)[C@H](CCC(=O)O)NC(=O)c2cc(NC(=O)C(F)(F)F)cc(-c3ccccc3)n2)CC1
[1]
  IC50: 8200 nM
P2Y purinoceptor 12
  Ki: 9.1 nM
Platelet
  Ratio IC50: 8.2

## CCCCCCOC(=O)N1CCN(C(=O)[C@H](CCC(=O)O)NC(=O)c2cc(O)cc(-c3ccccc3)n2)CC1
[1]
  IC50: 21000 nM
P2Y purinoceptor 12
  Ki: 20 nM
Platelet
  Ratio IC50: 21

## CCCCOC(=O)N1CCN(C(=O)[C@H](CCC(=O)O)NC(=O)c2cc(OC3CCN(S(=O)(=O)CC)CC3)cc(-c3ccccc3)n2)CC1
[1]
  IC50: 3300 nM
P2Y purinoceptor 12
  Ki: 7.6 nM
Platelet
  Ratio IC50: 3.1

## CCCCCOC(=O)N1CCN(C(=O)[C@H](CCC(=O)O)NC(=O)c2cc(CCC(=O)N(C)C)cc(-c3ccccc3)n2)CC1
[1]
  IC50: 2900 nM
P2Y purinoceptor 12
  Ki: 2.1 nM
Platelet
  Ratio IC50: 2.7

## CCCCCOC(=O)N1CCN(C(=O)[C@H](CCC(=O)O)NC(=O)c2cc(C(=O)NC)cc(-c3ccccc3)n2)CC1
[1]
  IC50: 6800 nM
P2Y purinoceptor 12
  Ki: 10 nM
Platelet
  Ratio IC50: 9.7

## CCCCCOC(=O)N1CCN(C(=O)[C@H](CCC(=O)O)NC(=O)c2cc(OCC3CCN(C(=O)C(F)(F)F)CC3)cc(-c3ccccc3)n2)CC1
[1]
  IC50: 3500 nM
P2Y purinoceptor 12
  Ki: 4.5 nM
Platelet
  Ratio IC50: 4.8

## CCCCOC(=O)N1CCN(C(=O)[C@H](CCC(=O)O)NC(=O)c2cc(OCCCC)cc(-c3ccccc3)n2)CC1
[1]
  IC50: 27000 nM
P2Y purinoceptor 12
  Ki: 35 nM
Platelet
  Ratio IC50: 18

## CCCCOC(=O)N1CCN(C(=O)[C@H](CCC(=O)O)NC(=O)c2cc(OC3CCN(C(C)C)CC3)cc(-c3ccccc3)n2)CC1
[1]
  IC50: 880 nM
P2Y purinoceptor 12
  Ki: 10 nM
Platelet
  Ratio IC50: 0.75

## CCCCCOC(=O)N1CCN(C(=O)[C@H](CCC(=O)O)NC(=O)c2cc(N3CCC(COCCC)CC3)cc(-c3ccccc3)n2)CC1
[1]
  IC50: 8900 nM
P2Y purinoceptor 12
  Ki: 22 nM
Platelet
  Ratio IC50: 12

## CCCCCOC(=O)N1CCN(C(=O)[C@H](CCC(=O)O)NC(=O)c2cc(OCC3CCN(C(=O)OCC)CC3)cc(-c3ccccc3)n2)CC1
[1]
  IC50: 7400 nM
P2Y purinoceptor 12
  Ki: 1.3 nM
Platelet
  Ratio IC50: 5.1

## CCCCOC(=O)N1CCN(C(=O)[C@H](CCC(=O)O)NC(=O)c2cc(N3CCC(NC)CC3)cc(-c3ccccc3)n2)CC1
[1]
  IC50: 1200 nM
P2Y purinoceptor 12
  Ki: 2.7 nM
Platelet
  Ratio IC50: 0.86

## CCCCCOC(=O)N1CCN(C(=O)[C@H](CCC(=O)O)NC(=O)c2cc(C(=O)NCCC)cc(-c3ccccc3)n2)CC1
[1]
  IC50: 12000 nM
P2Y purinoceptor 12
  Ki: 11 nM
Platelet
  Ratio IC50: 20

## CCCCOC(=O)N1CCN(C(=O)[C@H](CCC(=O)O)NC(=O)c2cc(OCC3CCN(C(=O)C(F)(F)F)CC3)cc(-c3ccccc3)n2)CC1
[1]
  IC50: 3000 nM
P2Y purinoceptor 12
  Ki: 10 nM
Platelet
  Ratio IC50: 2.8

## CCCCCCOC(=O)N1CCN(C(=O)[C@H](CCC(=O)O)NC(=O)c2cc(NCCOC)cc(-c3ccccc3)n2)CC1
[1]
  IC50: 7300 nM
P2Y purinoceptor 12
  Ki: 11 nM
Platelet
  Ratio IC50: 9.6

## CCCCCCOC(=O)N1CCN(C(=O)[C@H](CCC(=O)O)NC(=O)c2cc(OCCCC)cc(-c3ccccc3)n2)CC1
[1]
  IC50: 97000 nM
P2Y purinoceptor 12
  Ki: 89 nM
Platelet
  Ratio IC50: 65

## CCCCOC(=O)N1CCN(C(=O)[C@H](CCC(=O)O)NC(=O)c2cc(OCCC3CCCNC3)cc(-c3ccccc3)n2)CC1 (stereo partly drawn)
[1]
  IC50: 1000 nM
P2Y purinoceptor 12
  Ki: 2.5 nM
Platelet
  Ratio IC50: 0.67

## CCCCOC(=O)N1CCN(C(=O)[C@H](CCC(=O)O)NC(=O)c2cc(OC(=O)N3CC[C@@H](OC)C3)cc(-c3ccccc3)n2)CC1
[1]
  IC50: 770 nM
P2Y purinoceptor 12
  Ki: 1.5 nM
Platelet
  Ratio IC50: 0.97

## CCCCCOC(=O)N1CCN(C(=O)[C@H](CCC(=O)O)NC(=O)c2cc(OC3CCN(C(=O)OCC)CC3)cc(-c3ccccc3)n2)CC1
[1]
  IC50: 8200 nM
P2Y purinoceptor 12
  Ki: 6.5 nM
Platelet
  Ratio IC50: 8.1

## CCCCCOC(=O)N1CCN(C(=O)[C@H](CCC(=O)O)NC(=O)c2cc(NC(=O)NCC(=O)N(C)C)cc(-c3ccccc3)n2)CC1
[1]
  IC50: 3400 nM
P2Y purinoceptor 12
  Ki: 4.7 nM
Platelet
  Ratio IC50: 3.9

## CCCCOC(=O)N1CCN(C(=O)[C@H](CCC(=O)O)NC(=O)c2cc(O)cc(-c3ccccc3)n2)CC1
[1]
  IC50: 8800 nM
P2Y purinoceptor 12
  Ki: 31 nM
Platelet
  Ratio IC50: 9.7

## CCOC(=O)N1CCN(C(=O)[C@H](CCC(=O)O)NC(=O)c2cc(N3CCC(CO)CC3)cc(-c3ccccc3)n2)CC1
[1]
  IC50: 19000 nM
P2Y purinoceptor 12
  Ki: 54 nM
Platelet
  Ratio IC50: 22

## CCCCCOC(=O)N1CCN(C(=O)[C@H](CCC(=O)O)NC(=O)c2cc(C(=O)NCCCOC)cc(-c3ccccc3)n2)CC1
[1]
  IC50: 4600 nM
P2Y purinoceptor 12
  Ki: 6.1 nM
Platelet
  Ratio IC50: 12

## CCCCCOC(=O)N1CCN(C(=O)[C@H](CCC(=O)O)NC(=O)c2cc(NCCC)cc(-c3ccccc3)n2)CC1
[1]
  IC50: 13000 nM
P2Y purinoceptor 12
  Ki: 12 nM
Platelet
  Ratio IC50: 14

## CCCCCOC(=O)N1CCN(C(=O)[C@H](CCC(=O)O)NC(=O)c2cc(C(=O)N(C)C)cc(-c3ccccc3)n2)CC1
[1]
  IC50: 1100 nM
P2Y purinoceptor 12
  Ki: 2.4 nM
Platelet
  Ratio IC50: 1

## CCCCCOC(=O)N1CCN(C(=O)[C@H](CCC(=O)O)NC(=O)c2cc(OC3CCNCC3)cc(-c3ccccc3)n2)CC1
[1]
  IC50: 500 nM
P2Y purinoceptor 12
  Ki: 3.5 nM
Platelet
  Ratio IC50: 0.64

## CCCCOC(=O)N1CCN(C(=O)[C@H](CCC(=O)O)NC(=O)c2cc(N3CCOCC3)cc(-c3ccccc3)n2)CC1
[1]
  IC50: 7200 nM
P2Y purinoceptor 12
  Ki: 3.3 nM
Platelet
  Ratio IC50: 11

## CCCCOC(=O)N1CCN(C(=O)[C@H](CCC(=O)O)NC(=O)c2cc(OC3CCNC3)cc(-c3ccccc3)n2)CC1 (stereo partly drawn)
[1]
  IC50: 2600 nM
P2Y purinoceptor 12
  Ki: 3.7 nM
Platelet
  Ratio IC50: 1.3

## CCCCCOC(=O)N1CCN(C(=O)[C@H](CCC(=O)O)NC(=O)c2cc(OC(=O)N3CCCCC3)cc(-c3ccccc3)n2)CC1
[1]
  IC50: 2100 nM
P2Y purinoceptor 12
  Ki: 11 nM
Platelet
  Ratio IC50: 1.3

## CCCCOC(=O)N1CCN(C(=O)[C@H](CCC(=O)O)NC(=O)c2cc(OCC3CCN(C)CC3)cc(-c3ccccc3)n2)CC1
[1]
  IC50: 240 nM
P2Y purinoceptor 12
  Ki: 2.5 nM
Platelet
  Ratio IC50: 0.38

## CCCCCOC(=O)N1CCN(C(=O)[C@H](CCC(=O)O)NC(=O)c2cc(C(=O)N(C)CCCOC)cc(-c3ccccc3)n2)CC1
[1]
  IC50: 630 nM
P2Y purinoceptor 12
  Ki: 2.6 nM
Platelet
  Ratio IC50: 1.4
